The source of these data is ChEMBL document CHEMBL1128272, “Stereoselective LSD-like activity in a series of d-lysergic acid amides of (R)- and (S)-2-aminoalkanes” (J Med Chem, 1995).

In experiment [1] the test system is Rattus norvegicus. The experiment is described as follows: Percentage of animals selecting drug lever in trained rats at a dose 372 (nmol/kg). Format: functional. An outline of the steps: (§1)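 Two-lever drug discrimination in food-restricted rats (~80% free-feeding weight) trained on FR 50 to tell saline from LSD tartrate (186 nmol/kg, 0.08 mg/kg ip, 30 min pre-session). Test drugs were given ip in saline, 1 mL/kg. Test sessions ran under extinction, ending at 50 presses on either lever. Testing required 85% training accuracy. Counts of rats tested and disrupted were recorded, plus the percentage selecting the drug lever.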

The test system of experiment [2] is Rattus norvegicus. The experiment is described as follows: Compound was tested for its effect on animals. Value reported as number of rats disrupted in trained rats at a dose of 290 (nmol/kg). Format: functional. An outline of the steps: as §1
Experiment [3] relates to Rattus norvegicus. The experiment is described as follows: Compound was tested for its effect on animals. Value reported as number of rats disrupted in trained rats at a dose of 372 (nmol/kg). The format is functional. Summed up: as §1
Experiment [4] concerns Rattus norvegicus. The experiment is described as follows: Compound was tested for its effect on animals. Value reported as number of rats disrupted in trained rats at a dose of 47 (nmol/kg). Format: functional. An outline of the steps: as §1
Experiment [5] has as its target 5-hydroxytryptamine receptor 2A (Rattus norvegicus, UniProt P14842). The experiment is described as follows: Binding affinity was measured against 5-hydroxytryptamine 2A receptor by displacement of [3H]- ketanserin by lysergic acid amides. An outline of the steps:
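Rat frontal cortex membranes from pooled male Sprague-Dawley rats, preincubated at 37 °C, in 50 mM Tris HCl (pH 7.4) with 0.5 mM Na2EDTA, 0.1% ascorbate, 10 μM pargyline and 5.7 mM CaCl2. Triplicates. Three to four experiments combined.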
On the technique in general: Loss of bound radioactivity is the signal in a displacement assay; it reports binding, not function.

In experiment [6] the test system is Rattus norvegicus. The experiment is described as follows: Potency in trained rats was determined with relative to reference compound […] at a dose of 186 (nmol/kg). Format: functional.
In experiment [7] the test system is Rattus norvegicus. The experiment is described as follows: Percentage of animals selecting drug lever in trained rats at a dose 465 (nmol/kg). The format is functional. An outline of the steps: (§2)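 Drug-naive rats held at about 80% of free-feeding weight were trained on a two-lever FR50 food schedule to tell ip LSD tartrate (186 nmol/kg, 0.08 mg/kg) from saline, given 30 min before sessions. Test drugs were given ip in saline (1 mL/kg). Tests ran under extinction and ended at 50 presses on either lever. Rats had to hold 85% correct on training days. Read-out was % selecting the drug lever per dose.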

Experiment [8] deals with Rattus norvegicus. The experiment is described as follows: Effective dose in trained rats was determined at a dose of 47 (nmol/kg). Format: functional.
The subject of experiment [9] is Rattus norvegicus. The experiment is described as follows: Compound was tested for its effect on animals. Value reported as number of rats disrupted in trained rats at a dose of 186 (nmol/kg). The format is functional. Summed up:
as §1

Experiment [10] relates to Rattus norvegicus. The experiment is described as follows: Percentage of animals selecting drug lever in trained rats at a dose 290 (nmol/kg). Format: functional. An outline of the steps:
as §1

Experiment [11] has as its system Rattus norvegicus. The experiment is described as follows: Percentage of animals selecting drug lever in trained rats at a dose 93 (nmol/kg). The format is functional. An outline of the steps:
as §2

The test system of experiment [12] is Rattus norvegicus. The experiment is described as follows: Compound was tested for its effect on animals. Value reported as number of rats disrupted in trained rats at a dose of 465 (nmol/kg). Format: functional. An outline of the steps: as §1
For experiment [13], the target named is T1, 5-hydroxytryptamine receptor 1A (Rattus norvegicus, UniProt P19327).
T1 sequence (P19327 whole entry): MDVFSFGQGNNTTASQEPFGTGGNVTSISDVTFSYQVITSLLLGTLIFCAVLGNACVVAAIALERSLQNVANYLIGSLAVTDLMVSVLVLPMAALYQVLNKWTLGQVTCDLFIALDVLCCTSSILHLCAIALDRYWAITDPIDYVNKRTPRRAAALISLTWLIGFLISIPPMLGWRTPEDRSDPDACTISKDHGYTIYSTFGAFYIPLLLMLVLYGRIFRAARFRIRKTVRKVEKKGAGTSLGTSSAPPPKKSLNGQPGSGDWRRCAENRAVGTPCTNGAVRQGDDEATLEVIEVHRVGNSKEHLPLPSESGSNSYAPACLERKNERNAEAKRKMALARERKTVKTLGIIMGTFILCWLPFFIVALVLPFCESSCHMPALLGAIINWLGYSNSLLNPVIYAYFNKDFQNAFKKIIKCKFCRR
The experiment is described as follows: Binding affinity was measured against 5-hydroxytryptamine 1A receptor by displacement of [3H]8-OH-DPAT by lysergic acid amides. Summed up: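 Rat hippocampal membranes from pooled male Sprague-Dawley rats, preincubated at 37 °C, in 50 mM Tris HCl (pH 7.4) with 0.5 mM Na2EDTA, 0.1% ascorbate and 10 μM pargyline. Competition against 0.75 nM [3H]-8-OH-DPAT for 10 min at 37 °C, then GF/C filtration and scintillation counting. Triplicates. Three to four experiments combined, analysed with EBDA/LIGAND.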

Experiment [14] has as its system Rattus norvegicus. The experiment is described as follows: Compound was tested for its effect on animals. Value reported as number of rats disrupted in trained rats at a dose of 93 (nmol/kg). Format: functional. An outline of the steps: as §1

A word on the Ki: it is the equilibrium dissociation constant of an inhibitor or competing ligand from its target. A lower Ki goes with tighter binding. What is called ED50 is the dose at which the effect has come halfway, by size or by number of responders.

Chain of 5-hydroxytryptamine receptor 2A (P14842 whole entry): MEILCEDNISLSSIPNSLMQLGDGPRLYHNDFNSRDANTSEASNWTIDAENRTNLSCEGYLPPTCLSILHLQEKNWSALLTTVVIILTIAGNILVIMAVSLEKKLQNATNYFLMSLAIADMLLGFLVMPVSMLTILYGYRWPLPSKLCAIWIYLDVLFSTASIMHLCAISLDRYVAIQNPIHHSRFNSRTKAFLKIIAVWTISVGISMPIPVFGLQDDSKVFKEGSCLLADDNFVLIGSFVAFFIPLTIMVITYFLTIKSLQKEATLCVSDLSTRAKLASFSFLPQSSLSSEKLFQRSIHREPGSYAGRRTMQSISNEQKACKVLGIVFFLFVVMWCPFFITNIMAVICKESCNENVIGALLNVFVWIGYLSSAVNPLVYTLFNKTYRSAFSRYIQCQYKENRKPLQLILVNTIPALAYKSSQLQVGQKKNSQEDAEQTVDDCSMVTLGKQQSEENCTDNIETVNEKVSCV

For `CC[C@@H](C)NC(=O)[C@@H]1C=C2c3cccc4[nH]cc(c34)C[C@H]2N(C)C1`, the SDL is listed as 75% in experiment [1], 100% in experiment [7], 67% in experiment [10] and 50% in experiment [11]. Further, the D is given as 10% in experiment [2]; 0% in [3]; 10% in [4]; 27% in experiment [9]; 10% in experiment [12]; 0% in [14]. Moreover, the inhibition constant Ki in experiment [5] is 0.034 µM; in [13], 0.0046 µM. The molecule also displayed a Potency in experiment [6] of 0.39. The molecule further displayed a median effective dose (ED50) in experiment [8] of 0.124 µmol/kg.
